These results are taken from paper PMC7116464 (Biochemical pharmacology, 2019).

Assay [1] has as its system Leishmania tarentolae promastigotes (LtP). Nature of the assay: Viability assay of LtP. The class given is cell-based. Conditions: calculated from IC50, J774/IC50, LtP.
For the next assay, the system named is J774 macrophages. Nature of the assay: Viability assay of J774 cells. It counts as cell-based, murine. Conditions: Mus musculus, J774, read-out: IC50 J774. Summed up: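 J774A.1 macrophages seeded at 1 × 10^5/mL in DMEM/10% FCS and allowed to attach for 24 h (37 °C, 5% CO2). Wells washed with PBS and refilled with medium. Compounds added from 25 or 200 µM in five 1:5 serial dilutions, triplicate. After 24 h, 20 µM resazurin (final) added for 4 h; fluorescence read at ex 560/em 590 nm.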

In assay [2] the test system is Leishmania tarentolae promastigotes (LtP). The class given is cell-based. The conditions noted are these: for IC50: Leishmania tarentolae, read-out: IC50 in the absence of additional inhibitors; for influence on the antileishmanial action (IC50) of Asc and Art: PIH 100 µM, SnMP 50 µM, CrMP 50 µM, NAC 2 mM, LtP in YEM/PBS with 6 µM hemin.
The test system of assay [3] is HO-like activity in LtP homogenates. Nature of the assay: Heme oxygenase-like activity. It counts as biochemical, Leishmania tarentolae.
Assay [4] relates to labile iron pool (LIP) in LtP. Nature of the assay: Low temperature EPR spectroscopy of the labile iron pool in LtP. The conditions noted are these: 1 mM EP, 1 h at 26 °C, EPR at 77 K. The class given is cell-based, Leishmania tarentolae.
The next assay relates to splenic parasite burden. The conditions noted are these: Art orally 25 mg/kg body weight vs SAG 20 mg/kg body weight; cited from earlier work.
In assay [5] the test system is hemin degradation in LtP homogenates and SGF/MCF fractions. As to the kind of experiment: Hemin degradation in LtP homogenates and SGF/MCF subfractions by HPLC. The conditions noted are these: 40 µM ZnPP, 7 µM hemin, 0, 2 or 4 h at 26 °C. The class given is biochemical, Leishmania tarentolae. In a few lines: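 LtP homogenates from hypo-osmotic lysis and freeze–thaw (37 mg protein/mL), or pooled SGF/MCF pellets from differential centrifugation (3.7 mg protein/mL). Samples diluted in phosphate buffer pH 7.4 with 7 µM hemin plus 1.1 mM NADPH or 40 µM ZnPP; 0, 2 or 4 h at 26 °C. Hemin followed by HPLC-UV, normalised to 0 h; mean ± SD, n = 3.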

Assay [6] deals with Leishmania tarentolae promastigotes (LtP). Nature of the assay: Metal. The conditions noted are these: 0 - 3 days; for iron content in LtP: 10 µM SnMP or 1 µM ZnPP, ICP-OES. The class given is cell-based. Summed up: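 Promastigotes (3.6 × 10^7/mL at day 0, OD600 0.3) grown in medium alone, with 10 µM SnMP or with 1 µM ZnPP for 0–3 days at 27 °C. After acid digestion (final 2 h at 75 °C), Fe measured by ICP-OES against 0.01–10 ppm standards. Sn measured by ICP-MS (120Sn, 0.1–100 ppb standards, isotope-corrected) after further 3-fold dilution. Results given as amol/cell.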

Where [7] appears, read: SnMP or CrMP 38 µM, 77 µM, hemin 6.67 µM, NADPH 1 mM, RLS, 27 °C, 30 min.

In the case of `C[C@H]1[C@H](OC(=O)CCC(=O)O)O[C@@H]2O[C@@]3(C)CC[C@H]4[C@H](C)CC[C@@H]1[C@@]24OO3` [Arsu, artesunate], the “IC50, J774/IC50, LtP (selectivity index)” value in assay [1] was 9. The IC50 with J774 macrophages stood at 16.9 ± 5.2 µM.
For the compound `C[C@@H]1CC[C@H]2[C@@H](C)C(=O)O[C@@H]3O[C@@]4(C)CC[C@@H]1[C@]32OO4` [Art, artemisinin], the IC50 with J774 macrophages was found to be 192 ± 41.1 µM; in assay [2] it was 2.96 ± 0.71 µM. Also, the “HO-like activity (bilirubin formation)” value in assay [3] (Art 500 µM in the presence of catalase 2520 U/mL) is on record as “inhibited the HO-like activity in LtP homogenates”. For the same compound, in assay [4], the “influence on the redox state of the LIP (apparent Fe3+)” value was “influences the redox state of the LIP in LtP to a much lesser extent than Asc”. The splenic parasite burden result in the assay on splenic parasite burden is on record as “reduce the splenic parasite burden slightly more than sodium antimony gluconate (SAG)”.
For `CC(C)C12C=CC(C)(CC1)OO2` (centres unmarked) [Asc, Ascaridole], the “IC50, J774/IC50, LtP (selectivity index)” value in assay [1] was 7. Moreover, the results for the IC50 (in the assay with J774 macrophages; in assay [2]) were 202 ± 38.2 µM and 28.3 ± 6.7 µM, respectively.
Turning to `C[C@H]1[C@@H](O)O[C@@H]2O[C@@]3(C)CC[C@H]4[C@H](C)CC[C@@H]1[C@@]24OO3` [DHA, dihydroartemisinin], in assay [1], the “IC50, J774/IC50, LtP (selectivity index)” value is on record as 20. For the same compound, the IC50 with J774 macrophages amounted to 14.8 ± 6.49 µM.
The corresponding values for `C[C@@H]1CC[C@H]2[C@@H](C)C(=O)O[C@@H]3O[C@@]4(C)CC[C@@H]1[C@]32O4` [DeoxyArt, deoxyartemisinin] are 1 and more than 200 µM.
With `CC(=O)N[C@@H](CS)C(=O)O` [NAC, N-acetylcysteine], the “influence on the antileishmanial action (IC50) of Asc and Art” value (“influence on the antileishmanial action” for short) in assay [2] is “inhibited the action of Asc and even stronger that of Art”.
Same read-out and setting: the value for `Cc1ncc(CO)c(/C=N/NC(=O)c2ccncc2)c1O` [PIH, Pyridoxal isonicotinoyl hydrazone] was “non-selectively inhibited the action of both Asc and Art in a similar fashion”.
For the compound `N=C(N)c1ccc(OCCCCCOc2ccc(C(=N)N)cc2)cc1` [Pen, pentamidine isethionate], the “IC50, J774/IC50, LtP (selectivity index)” value in assay [1] was 15. Moreover, the IC50 in the assay with J774 macrophages is 12.3 ± 3.96 µM.
On to `C=CC1=C(C)c2cc3[n-]c(cc4nc(cc5[n-]c(cc1n2)c(C)c5C=C)C(C)=C4CCC(=O)O)c(CCC(=O)O)c3C.[Zn+2]` [ZnPP, zinc protoporphyrin], for which the hemin degradation entry in assay [5] is listed as “strongly inhibited”. Moreover, the “iron content in LtP” value in assay [6] is “small decline but no total inhibition of iron import into LtP”.
In the case of Tin mesoporphyrin [SnMP], the “influence on the antileishmanial action” value in assay [2] is recorded as “inhibited the antileishmanial activity of Art stronger than that of Asc”. Moreover, the “HO-like activity (bilirubin formation)” value in assay [3] (setting [7]) is listed as “inhibit this HO-like activity”. Further, the “iron content in LtP” value in assay [6] was “almost identical over several days”. The “Sn accumulation in LtP” value in assay [6] (10 µM SnMP, ICP-MS) is “taken up into LtP”.
For chromium mesoporphyrin [CrMP], the “influence on the antileishmanial action” value in assay [2] is “inhibited the antileishmanial activity of Art stronger than that of Asc”. Further, in assay [3] (setting [7]), the “HO-like activity (bilirubin formation)” value is given as “inhibit this HO-like activity”.
